# According to ChEMBL document CHEMBL1132179, “Design, synthesis, and biological evaluation of novel non-piperazine analogues of 1-[2-(diphenylmethoxy)ethyl]- and 1-[2-[bis(4-fluorophenyl)methoxy]ethyl]-4-(3-phenylpropyl)piperazines as dopamine transporter inhibitors” (J Med Chem, 1999):
# Assays:
# [1] = target: T1, Sodium-dependent serotonin transporter (Homo sapiens, UniProt P31645); assay: Ratio between [3H]5-HT reuptake and SERT binding; format: functional
# Target sequence in this assay (P31645 whole entry, looked up): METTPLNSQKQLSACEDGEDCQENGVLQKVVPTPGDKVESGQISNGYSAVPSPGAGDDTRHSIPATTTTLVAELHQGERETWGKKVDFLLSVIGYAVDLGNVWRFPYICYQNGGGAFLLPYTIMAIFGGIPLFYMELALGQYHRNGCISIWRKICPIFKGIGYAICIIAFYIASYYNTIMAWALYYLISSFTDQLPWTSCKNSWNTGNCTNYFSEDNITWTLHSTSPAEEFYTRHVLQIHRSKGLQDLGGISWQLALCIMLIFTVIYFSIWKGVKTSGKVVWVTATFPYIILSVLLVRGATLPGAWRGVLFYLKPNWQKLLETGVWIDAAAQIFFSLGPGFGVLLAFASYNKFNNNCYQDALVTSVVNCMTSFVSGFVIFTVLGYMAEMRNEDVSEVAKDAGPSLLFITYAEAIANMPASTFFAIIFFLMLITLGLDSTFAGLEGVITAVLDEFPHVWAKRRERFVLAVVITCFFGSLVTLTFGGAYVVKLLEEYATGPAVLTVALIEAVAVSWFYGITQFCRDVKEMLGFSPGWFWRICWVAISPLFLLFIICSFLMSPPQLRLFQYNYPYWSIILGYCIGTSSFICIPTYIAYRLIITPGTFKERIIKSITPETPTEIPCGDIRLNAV
# [2] = target: T1, Sodium-dependent serotonin transporter; assay: Inhibition of [125I]RTI-55 binding to serotonin transporter (SERT) expressed in HEK cells; format: cell-based, HEK293
# In short: (§1)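 Membranes from transfected HEK 293 cells (lysed in 2 mM HEPES/1 mM EDTA, pelleted at 30000g, resuspended in 0.32 M sucrose), ~15 μg protein per tube. GF/C filtration, counting. Duplicate competition curves; IC50 converted to Ki by Cheng–Prusoff.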
# Target sequence in this assay (P31645 whole entry): as the sequence (P31645 whole entry, looked up) above
# [3] = target: Monoamine transporters; serotonin & dopamine (Homo sapiens) (UniProt P31645+Q01959); assay: Selectivity ratio between serotonin and dopamine transporters; format: protein assay
# [4] = target: T2, Sodium-dependent noradrenaline transporter (Homo sapiens, UniProt P23975); assay: Inhibition of [3H]- NE uptake in HEK cells expressing norepinephrine transporter; format: functional, cell-based, HEK293
# [5] = target: T3, Sodium-dependent dopamine transporter (Homo sapiens, UniProt Q01959); assay: Inhibition of [125I]RTI-55 binding at Dopamine transporter (DAT) expressed in HEK cells; format: cell-based, HEK293; in short: as §1
# [6] = target: T2, Sodium-dependent noradrenaline transporter; assay: Inhibition of [125I]RTI-55 binding to norepinephrine transporter (NET) expressed in HEK cells; format: cell-based, HEK293
# [7] = target: T3, Sodium-dependent dopamine transporter; assay: Inhibition of [3H]DA uptake in HEK cells expressing dopamine transporter; format: functional, cell-based, HEK293
# In short: (§2)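 Confluent transfected HEK 293 cells washed in PBS, scraped and suspended. Suspension preincubated with drug 10 min at 25 °C in Krebs HEPES, then [3H]DA or [3H]5-HT (20 nM final) added for another 10 min. Ended by filtration onto GF/C filters presoaked in 0.05% poly(ethylenimine), counting. Six drug concentrations, triplicate; IC50 reported.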
# [8] = target: Monoamine transporters; Norepinephrine & dopamine (Homo sapiens) (UniProt Q01959+P23975); assay: selectivity ratio between noradrenaline and dopamine transporter binding; format: protein assay
# [9] = target: T1, Sodium-dependent serotonin transporter; assay: Inhibition of [3H]- 5-HT uptake in HEK cells expressing serotonin transporter; format: functional, cell-based, HEK293; in short: as §2
# Target sequence in this assay (P31645 whole entry): as the sequence (P31645 whole entry, looked up) above
# [10] = target: T3, Sodium-dependent dopamine transporter; assay: Ratio between [3H]DA reuptake and DAT binding; format: functional
# [11] = target: T2, Sodium-dependent noradrenaline transporter; assay: Compound was tested for its affinity by the inhibition of [125I]RTI-55 binding at norepinephrine transporter (NET) transfected in HEK cells; format: cell-based, HEK293
# In short: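 Membranes from HEK 293 cells transfected with NET (lysed in 2 mM HEPES/1 mM EDTA, pelleted at 30000g, resuspended in 0.32 M sucrose), ~15 μg protein, preincubated with drug 10 min. Then [125I]RTI-55 (40–80 pM final) added in Krebs HEPES, 90 min at room temperature in dark. Filtration, counting. Competition in duplicate; IC50 converted to Ki by Cheng–Prusoff. Final DMSO 0.01%.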
# Monoamine transporters; serotonin & dopamine (Homo sapiens), sequence (P31645 whole entry, looked up): as above
# Monoamine transporters; serotonin & dopamine (Homo sapiens), sequence (Q01959 whole entry, looked up): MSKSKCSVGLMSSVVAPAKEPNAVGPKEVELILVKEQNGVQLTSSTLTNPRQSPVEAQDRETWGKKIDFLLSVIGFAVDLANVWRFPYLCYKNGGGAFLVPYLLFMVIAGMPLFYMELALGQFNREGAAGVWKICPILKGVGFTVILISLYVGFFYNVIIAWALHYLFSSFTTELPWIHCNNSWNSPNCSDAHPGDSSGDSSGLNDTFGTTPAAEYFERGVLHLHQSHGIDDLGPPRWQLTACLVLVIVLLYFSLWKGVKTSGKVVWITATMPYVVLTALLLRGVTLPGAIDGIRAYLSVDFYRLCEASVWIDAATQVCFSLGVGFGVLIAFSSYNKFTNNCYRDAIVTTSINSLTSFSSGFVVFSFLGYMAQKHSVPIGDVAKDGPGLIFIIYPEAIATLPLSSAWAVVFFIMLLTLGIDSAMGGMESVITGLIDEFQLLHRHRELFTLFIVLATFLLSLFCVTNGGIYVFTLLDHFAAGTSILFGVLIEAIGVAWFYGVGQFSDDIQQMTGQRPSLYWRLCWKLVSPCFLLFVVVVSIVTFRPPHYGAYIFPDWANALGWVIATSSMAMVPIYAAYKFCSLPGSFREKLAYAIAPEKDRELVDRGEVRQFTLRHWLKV
# T3 sequence (Q01959 whole entry): as the sequence (Q01959 whole entry, looked up) above
# Monoamine transporters; Norepinephrine & dopamine (Homo sapiens), sequence (P23975 whole entry, looked up): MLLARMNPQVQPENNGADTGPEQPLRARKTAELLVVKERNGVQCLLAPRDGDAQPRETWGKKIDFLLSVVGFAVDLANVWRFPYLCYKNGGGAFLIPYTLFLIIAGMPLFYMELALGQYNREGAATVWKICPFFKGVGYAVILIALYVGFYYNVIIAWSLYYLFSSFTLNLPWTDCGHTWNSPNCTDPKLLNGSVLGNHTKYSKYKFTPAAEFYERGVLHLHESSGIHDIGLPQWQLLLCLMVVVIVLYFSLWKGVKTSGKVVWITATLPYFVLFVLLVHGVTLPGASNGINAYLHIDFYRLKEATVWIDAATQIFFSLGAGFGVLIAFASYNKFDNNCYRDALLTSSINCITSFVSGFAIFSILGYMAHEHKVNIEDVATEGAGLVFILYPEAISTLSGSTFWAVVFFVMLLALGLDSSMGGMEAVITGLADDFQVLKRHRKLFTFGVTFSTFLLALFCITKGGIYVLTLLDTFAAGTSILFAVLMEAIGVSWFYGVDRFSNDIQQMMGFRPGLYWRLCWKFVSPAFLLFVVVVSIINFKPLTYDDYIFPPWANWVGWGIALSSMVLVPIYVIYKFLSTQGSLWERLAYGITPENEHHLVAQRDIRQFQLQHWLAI
# Monoamine transporters; Norepinephrine & dopamine (Homo sapiens), sequence (Q01959 whole entry, looked up): as the sequence (Q01959 whole entry, looked up) above
# T2 sequence (P23975 whole entry): as the sequence (P23975 whole entry, looked up) above
SMILES,Ratio [1],Ki [2],Selectivity ratio [3],IC50 [4],Ki [5],Ki [6],IC50 [7],Selectivity ratio [8],IC50 [9],Ratio [10],Ki [11]
O=C(/C=C/c1ccc(Br)cc1)NCCNCCOC(c1ccc(F)cc1)c1ccc(F)cc1,7.6,590 nM,1.2,> 10000 nM,510 nM,1760 nM,1380 nM,3.5,4500 nM,2.7,–
O=C(CCc1ccccc1)NCCNCCOC(c1ccc(F)cc1)c1ccc(F)cc1,2.2,523 nM,10.3,205 nM,51 nM,545 nM,90 nM,10.7,1140 nM,1.8,–
Fc1ccc(C(OCCNCCCNCCc2ccccc2)c2ccc(F)cc2)cc1,2,125 nM,4.5,116 nM,28 nM,82 nM,68 nM,2.9,249 nM,2.4,–
CN(CCOC(c1ccccc1)c1ccccc1)CCN(C)CCc1ccc(F)cc1,1.9,550 nM,18.3,279 nM,30 nM,370 nM,119 nM,12.3,1050 nM,4,–
CN(CCCN(C)CCc1ccccc1)CCOC(c1ccccc1)c1ccccc1,1.1,1530 nM,4.7,210 nM,322 nM,194 nM,349 nM,0.6,1700 nM,1.1,–
O=C1CN(CCc2ccccc2)CCN1CCOC(c1ccc(F)cc1)c1ccc(F)cc1,> 34.5,114 nM,0.1,> 10000 nM,1430 nM,7050 nM,> 10000 nM,4.9,3940 nM,> 1.7,–
O=C(Cc1ccc(F)cc1)NCCNCCOC(c1ccc(F)cc1)c1ccc(F)cc1,5.7,351 nM,6.5,299 nM,54 nM,844 nM,47 nM,15.6,1990 nM,0.9,–
O=C1CN(CCOC(c2ccccc2)c2ccccc2)CCN1CCCc1ccccc1,> 1.7,5900 nM,0.7,> 10 nM,8200 nM,–,> 10 nM,1,> 10 nM,> 1.2,5850 nM
O=C(Cc1ccccc1)NCCCNCCOC(c1ccc(F)cc1)c1ccc(F)cc1,1.1,1150 nM,18.8,192 nM,61 nM,477 nM,73 nM,7.8,1230 nM,1.2,–
O=C(Cc1ccccc1)NCCNCCOC(c1ccc(F)cc1)c1ccc(F)cc1,2.3,556 nM,10.3,399 nM,54 nM,604 nM,80 nM,11.2,1300 nM,1.5,–
CN(CCCc1ccccc1)CCCN(C)CCOC(c1ccccc1)c1ccccc1,3.9,438 nM,3.6,143 nM,122 nM,30 nM,237 nM,0.2,1700 nM,1.9,–
CN(CCOC(c1ccc(F)cc1)c1ccc(F)cc1)CCN(C)CCOC(c1ccc(F)cc1)c1ccc(F)cc1,> 13,770 nM,30.1,2600 nM,26 nM,261 nM,830 nM,10.2,> 10000 nM,32.4,–
